Consider 15 compounds from ChEMBL document CHEMBL2202972, “Synthesis and biological evaluation of 2-substituted-4-(3',4',5'-trimethoxyphenyl)-5-aryl thiazoles as anticancer agents” (Bioorg Med Chem, 2012).

The species entered for one assay is Bos taurus. Nature of the assay: Displacement of [3H]colchicine from tubulin in bovine brain at 5 uM DEAE-cellulose filter method.
Assay [1] in a line: Inhibition of bovine brain tubulin polymerization preincubated for 15 mins by turbidimetric analysis. More on the design: species or system Bos taurus. The gist of the method:
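Bovine brain tubulin (10 μM) in glutamate buffer preincubated with varying compound concentrations for 15 min at 30 °C, then chilled to 0 °C. GTP 0.4 mM added and mixtures warmed to 30 °C in a spectrophotometer; assembly followed by turbidity at 350 nm.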

A further assay has as its system HT-29. Kind of assay: Antiproliferative activity against human HT-29 cells after 72 hrs by MTT assay. Type of assay: functional, cell-based. The settings on record: HT-29, 72 h. In general terms: Tetrazolium assays rely on reduction of a dye to a coloured formazan, in cell work by metabolically active cells.
For another assay, the system named is Jurkat. Kind of assay: Antiproliferative activity against human Jurkat cells after 72 hrs by MTT assay. Type of assay: functional, cell-based. Summed up: (§1)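 Cells seeded at 8 × 10³ per well and incubated 18 h at 37 °C, 5% CO₂, then exposed to a range of compound concentrations for 72 h at 37 °C. Jurkat and HL-60 were grown in RPMI-1640, the others in DMEM, with penicillin, streptomycin and 10% FBS. DMSO stocks (10 mM); DMSO ≤0.25% final. Viability by MTT. […] Mean ± SE of ≥3 independent experiments.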

A further assay has as its system MCF7. Kind of assay: Antiproliferative activity against human MCF7 cells after 72 hrs by MTT assay. Type of assay: functional, cell-based. The settings on record: MCF7, 72 h.
Another assay deals with HL-60. Kind of assay: Antiproliferative activity against human HL60 cells after 72 hrs by MTT assay. The settings on record: HL-60, 72 h. Type of assay: functional, cell-based.
In assay [2] the test system is A549. Nature of the assay: Antiproliferative activity against human A549 cells after 72 hrs by MTT assay. Type of assay: functional, cell-based. The settings on record: A549, 72 h.
The test system of another assay is HeLa. Nature of the assay: Antiproliferative activity against human HeLa cells after 72 hrs by MTT assay. Type of assay: functional, cell-based.
Assay [3] deals with A549. Kind of assay: Resistance ratio of IC50 for human taxol-resistant A549-T12 cells expressing tubulin mutant gene to IC50 for human A549 cells. Type of assay: functional.
Assay [4] relates to CCRF-CEM. Nature of the assay: Resistance ratio of IC50 for human vinblastine-resistant CEM/VBL100 cells overexpressing P-glycoprotein to IC50 for human CEM cells. Type of assay: functional.
Assay [5] concerns LoVo. Kind of assay: Resistance ratio of IC50 for human doxorubicin-resistant LoVo/DX cells overexpressing P-glycoprotein to IC50 for human LoVo cells. Type of assay: functional.
Assay [6] can be described thus: Antiproliferative activity against human taxol-resistant A549-T12 cells expressing tubulin mutant gene after 72 hrs by MTT assay. Type of assay: functional, cell-based. Conditions: A549, 72 h. The gist of the method: (§2)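 Resistant sublines cultured under selection: LoVo^Doxo (doxorubicin-resistant LoVo subclone) in complete Ham's F12 with doxorubicin 0.1 μg/mL; A549-T12 in complete DMEM with taxol 12 nM. Seeded at 8 × 10³ per well, 18 h preincubation, then 72 h compound exposure at 37 °C. MTT read-out.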

A short description of assay [7]: Antiproliferative activity against human vinblastine-resistant CEM/VBL100 cells overexpressing P-glycoprotein after 72 hrs by MTT assay. The settings on record: CEM/VBL100, 72 h. Type of assay: functional, cell-based.
The subject of assay [8] is CCRF-CEM. Kind of assay: Antiproliferative activity against human CEM cells after 72 hrs by MTT assay. Type of assay: functional, cell-based.
The nature of assay [9]: Antiproliferative activity against human doxorubicin-resistant LoVo/DX cells overexpressing P-glycoprotein after 72 hrs by MTT assay. Type of assay: functional, cell-based. The gist of the method: as §2
The subject of assay [10] is LoVo. Nature of the assay: Antiproliferative activity against human LoVo cells after 72 hrs by MTT assay. Type of assay: functional, cell-based. The gist of the method: as §1

Broadly, the inhibition is the change of the read-out against control, counted positive when it falls. A low value points to little suppression. As usually defined, the IC50 is the concentration at which inhibition is half-maximal.

Consider `CNc1nc(-c2cc(OC)c(OC)c(OC)c2)c(-c2ccc(C)cc2)s1`, for which, in the assay filed under Bos taurus, the inhibition stood at 68%. The half-inhibitory concentration (IC50) in [1] is 1200 nM; in the assay on HT-29, 423 nM; with Jurkat, 19 nM; in the assay with MCF7, 10.1 nM; in the assay with HL-60 it was 18.1 nM; with A549 [2] it was 125 nM. The compound also displayed a 50% inhibitory concentration (IC50) with HeLa of 69.1 nM.

Regarding `CNc1nc(-c2cc(OC)c(OC)c(OC)c2)c(-c2ccc(C(F)(F)F)cc2)s1`, the half-inhibitory concentration (IC50) with HT-29 was found to be 1240 nM; in the assay with Jurkat it was 3010 nM; in the assay on MCF7, 7280 nM; in the assay on HL-60, 3170 nM; in the assay on A549 [2], 4560 nM; with HeLa, 3400 nM.

`CNc1nc(-c2cc(OC)c(OC)c(OC)c2)c(-c2ccc(OC)cc2)s1`: the “Ratio IC50” value was 0.9 in the assay on A549 [3], 1.5 with CCRF-CEM [4] and 0.8 in the assay with LoVo [5]. The compound also gave an inhibition in the assay filed under Bos taurus of 61%. Also, the concentration for half-maximal inhibition (IC50) amounted to 1300 nM in [1]; 125 nM in assay [6]; 15 nM in assay [7]; 10 nM with CCRF-CEM [8]; 152 nM in assay [9]; 190 nM in the assay with LoVo [10]. The 50% inhibitory concentration (IC50) in the assay with HT-29 was 6.3 nM; in the assay with Jurkat, 34.3 nM; with MCF7, 37.6 nM; in the assay on HL-60, 27.3 nM; with A549 [2], 138 nM; in the assay on HeLa it was 70.1 nM.

Take `CCOc1ccc(-c2sc(N(C)C)nc2-c2cc(OC)c(OC)c(OC)c2)cc1`: the IC50 in assay [1] was above 20000 nM; in the assay on HT-29, 6030 nM; in the assay on Jurkat, 4150 nM; in the assay with MCF7, above 10000 nM; in the assay on HL-60 it was 303 nM; in the assay with A549 [2], above 10000 nM. The compound further displayed an IC50 in the assay with HeLa of 3260 nM.

With `CC[C@]1(O)C[C@@H]2CN(CCc3c([nH]c4ccccc34)[C@@](C(=O)OC)(c3cc4c(cc3OC)N(C)[C@H]3[C@@](O)(C(=O)OC)[C@H](OC(C)=O)[C@]5(CC)C=CCN6CC[C@]43[C@@H]65)C2)C1` [VINBLASTINE], in the assay with CCRF-CEM [4], the “Ratio IC50” value is recorded as 256.2.

Consider `COc1cc(-c2nc(C)sc2-c2ccc(C)cc2)cc(OC)c1OC`, for which the IC50 in the assay on HT-29 is 722 nM; in the assay with Jurkat it was 517 nM; in the assay on MCF7 it was 1740 nM; with HL-60 it was 1510 nM; with A549 [2], 1950 nM; in the assay on HeLa, 1100 nM.

Consider `COc1cc(-c2nc(C)sc2-c2ccc(C(F)(F)F)cc2)cc(OC)c1OC`, for which the IC50 in the assay on HT-29 is 396 nM; with Jurkat it was 7110 nM; in the assay with MCF7, above 10000 nM; in the assay on HL-60 it was above 10000 nM; in the assay with A549 [2], 4290 nM; with HeLa it was 3830 nM.

On to `COc1cc(-c2nc(N(C)C)sc2-c2ccc3ccccc3c2)cc(OC)c1OC`, for which the IC50 is above 20000 nM in assay [1]; 729 nM in the assay on HT-29; 836 nM with Jurkat; 2380 nM with MCF7; 2570 nM in the assay on HL-60; 2900 nM with A549 [2]. This compound also registered an IC50 in the assay with HeLa of 1400 nM.

In turn, `CNc1nc(-c2cc(OC)c(OC)c(OC)c2)c(-c2ccc3ccccc3c2)s1` registered an inhibition in the assay listed under Bos taurus of 78%. The 50% inhibitory concentration (IC50) came to 960 nM in [1]; 38.2 nM with HT-29; 51.1 nM with Jurkat; 21.1 nM with MCF7; 143 nM in the assay with HL-60; 151 nM in the assay on A549 [2]. Moreover, the IC50 in the assay with HeLa is 128 nM.

Regarding `COc1ccc(-c2sc(C)nc2-c2cc(OC)c(OC)c(OC)c2)cc1`, the half-maximal inhibitory concentration (IC50) in the assay on HT-29 turned out to be 1420 nM; with Jurkat, 1760 nM; with MCF7, 606 nM; in the assay on HL-60, 3430 nM; in the assay with A549 [2], 2560 nM; with HeLa it was 500 nM.

For the compound `COc1cccc2c1C(=O)c1c(O)c3c(c(O)c1C2=O)C[C@@](O)(C(=O)CO)C[C@@H]3O[C@H]1C[C@H](N)[C@H](O)[C@H](C)O1` [DOXORUBICIN], it took 13200 nM to reach half-maximal inhibition in [9] (IC50).

In the case of `COc1cc(-c2nc(N(C)C)sc2-c2ccc(C(F)(F)F)cc2)cc(OC)c1OC`, the half-maximal inhibitory concentration (IC50) in assay [1] is above 20000 nM; with HT-29, above 10000 nM; in the assay on Jurkat it was above 10000 nM; in the assay with MCF7, above 10000 nM; with HL-60, above 10000 nM; with A549 [2], above 10000 nM. The compound also gave an IC50 in the assay with HeLa above 10000 nM.

For the compound `COc1ccc(-c2sc(N(C)C)nc2-c2cc(OC)c(OC)c(OC)c2)cc1`, the 50% inhibitory concentration (IC50) is above 20000 nM in assay [1]; 497 nM with HT-29; 7600 nM with Jurkat; 8360 nM with MCF7; 1890 nM in the assay with HL-60; above 10000 nM with A549 [2]. In the assay with HeLa, inhibition was half-maximal at 3370 nM (IC50).

As to `COc1cc(-c2nc(N(C)C)sc2-c2ccc(C)cc2)cc(OC)c1OC`, the IC50 is above 20000 nM in assay [1]; 3920 nM with HT-29; 6660 nM in the assay on Jurkat; above 10000 nM with MCF7; 3480 nM with HL-60; 3960 nM in the assay with A549 [2]. In the assay with HeLa, this compound had an IC50 of 4140 nM.

Take `CCOc1ccc(-c2sc(C)nc2-c2cc(OC)c(OC)c(OC)c2)cc1`: the inhibition in the assay filed under Bos taurus is 51%. Moreover, the IC50 in [1] came to 1200 nM; with HT-29, 487 nM; with Jurkat, 1740 nM; in the assay on MCF7 it was 42.3 nM; in the assay on HL-60, 253 nM; with A549 [2] it was 3320 nM. The same compound displayed a concentration for half-maximal inhibition (IC50) in the assay with HeLa of 1870 nM.
